Test results from ChEMBL document CHEMBL1127825, “Synthesis and in vitro evaluation of 9-anilino-3,6-diaminoacridines active against a multidrug-resistant strain of the malaria parasite Plasmodium falciparum” (J Med Chem, 1994).
In brackets after ≈: the same amount, converted by molar mass.

System: not listed separately
Assay: In vitro therapeutic index value is the ratio between IC50 values of [J] and [P]
Assay type: cell-based
Details: human, Jurkat cells; read-out: TI

SMILES	selectivity ratio
Nc1ccc(Nc2c3ccccc3nc3ccccc23)cc1	0.5
[N-]=[N+]=Nc1ccc2c(Nc3ccc(S(N)(=O)=O)cc3)c3ccc(N=[N+]=[N-])cc3nc2c1	83
COc1ccc(Nc2c3ccc(N)cc3nc3cc(N)ccc23)cc1	27
NC(=O)c1ccc(Nc2c3ccc(N)cc3nc3cc(N)ccc23)cc1	> 285
CN(C)c1ccc2c(Nc3ccccc3)c3ccc(N(C)C)cc3nc2c1	0.6
CN(C)c1ccc(Nc2c3ccc(N)cc3nc3cc(N)ccc23)cc1	176
Nc1ccc(Nc2c3ccccc3nc3cc(N)ccc23)cc1	7.5
COc1cc(NS(C)(=O)=O)ccc1Nc1c2ccccc2nc2ccccc12 [AMSACRINE]	< 1.5
CN(C)C(=O)c1ccc(Nc2c3ccc(N)cc3nc3cc(N)ccc23)cc1	> 33
COc1cc(NS(C)(=O)=O)ccc1Nc1c2ccc(N)cc2nc2cc(N)ccc12	8
CN(C)Cc1ccc(Nc2c3ccccc3nc3cc(N)ccc23)cc1	10
CN(C)c1ccc(Nc2c3ccccc3nc3ccccc23)cc1	< 2
CNc1ccc(Nc2c3ccccc3nc3cc(N)ccc23)cc1	1.6
Nc1ccc2c(Nc3ccc(CN4CCCCC4)cc3)c3ccc(N)cc3nc2c1	> 100
CS(=O)(=O)Nc1ccc(Nc2c3ccccc3nc3ccccc23)cc1	< 0.3
CNS(=O)(=O)c1ccc(Nc2c3ccc(N)cc3nc3cc(N)ccc23)cc1	143
Nc1ccc(Nc2c3ccc(N)cc3nc3cc(N)ccc23)cc1	600
Nc1ccc2c(Nc3ccc(S(=O)(=O)N4CCCCC4)cc3)c3ccc(N)cc3nc2c1	10
CN(C)Cc1ccc(Nc2c3ccccc3nc3ccccc23)cc1	50
COc1cc(NS(C)(=O)=O)ccc1Nc1c2ccc(N(C)C)cc2nc2cc(N(C)C)ccc12	< 2.5

System: Plasmodium falciparum
Assay: Inhibitory concentration IC50 against Plasmodium falciparum K1 by [3H]hypoxanthine uptake over 24 hr
Assay type: functional, organism-based
Details: not given
Procedure, shortened: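 K1 strain of P. falciparum (chloroquine- and pyrimethamine-resistant) in infected erythrocyte suspensions at 0.5% initial parasitemia, exposed to drug for 24 h at 37 °C. Read-out is [3H]hypoxanthine incorporation into parasites. IC50 is the concentration giving 50% inhibition relative to untreated controls.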

SMILES	IC50 [nM]
Nc1ccc(Nc2c3ccccc3nc3ccccc23)cc1	1500
[N-]=[N+]=Nc1ccc2c(Nc3ccc(S(N)(=O)=O)cc3)c3ccc(N=[N+]=[N-])cc3nc2c1	30
COc1ccc(Nc2c3ccc(N)cc3nc3cc(N)ccc23)cc1	150
NC(=O)c1ccc(Nc2c3ccc(N)cc3nc3cc(N)ccc23)cc1	70
CN(C)c1ccc2c(Nc3ccccc3)c3ccc(N(C)C)cc3nc2c1	2400
CN(C)c1ccc(Nc2c3ccc(N)cc3nc3cc(N)ccc23)cc1	34
Nc1ccc(Nc2c3ccccc3nc3cc(N)ccc23)cc1	100
COc1cc(NS(C)(=O)=O)ccc1Nc1c2ccccc2nc2ccccc12 [AMSACRINE]	600
CN(C)C(=O)c1ccc(Nc2c3ccc(N)cc3nc3cc(N)ccc23)cc1	600
COc1cc(NS(C)(=O)=O)ccc1Nc1c2ccc(N)cc2nc2cc(N)ccc12	100
CN(C)Cc1ccc(Nc2c3ccccc3nc3cc(N)ccc23)cc1	250
CN(C)c1ccc(Nc2c3ccccc3nc3ccccc23)cc1	470
CNc1ccc(Nc2c3ccccc3nc3cc(N)ccc23)cc1	320
Nc1ccc2c(Nc3ccc(CN4CCCCC4)cc3)c3ccc(N)cc3nc2c1	200
CS(=O)(=O)Nc1ccc(Nc2c3ccccc3nc3ccccc23)cc1	3000
CNS(=O)(=O)c1ccc(Nc2c3ccc(N)cc3nc3cc(N)ccc23)cc1	14
Nc1ccc(Nc2c3ccc(N)cc3nc3cc(N)ccc23)cc1	25
Nc1ccc2c(Nc3ccc(S(=O)(=O)N4CCCCC4)cc3)c3ccc(N)cc3nc2c1	1400
CN(C)Cc1ccc(Nc2c3ccccc3nc3ccccc23)cc1	150
COc1cc(NS(C)(=O)=O)ccc1Nc1c2ccc(N(C)C)cc2nc2cc(N(C)C)ccc12	400

Biological target: T1, DNA topoisomerase 2 (Plasmodium falciparum K1) (UniProt P41001)
T1 sequence (whole entry): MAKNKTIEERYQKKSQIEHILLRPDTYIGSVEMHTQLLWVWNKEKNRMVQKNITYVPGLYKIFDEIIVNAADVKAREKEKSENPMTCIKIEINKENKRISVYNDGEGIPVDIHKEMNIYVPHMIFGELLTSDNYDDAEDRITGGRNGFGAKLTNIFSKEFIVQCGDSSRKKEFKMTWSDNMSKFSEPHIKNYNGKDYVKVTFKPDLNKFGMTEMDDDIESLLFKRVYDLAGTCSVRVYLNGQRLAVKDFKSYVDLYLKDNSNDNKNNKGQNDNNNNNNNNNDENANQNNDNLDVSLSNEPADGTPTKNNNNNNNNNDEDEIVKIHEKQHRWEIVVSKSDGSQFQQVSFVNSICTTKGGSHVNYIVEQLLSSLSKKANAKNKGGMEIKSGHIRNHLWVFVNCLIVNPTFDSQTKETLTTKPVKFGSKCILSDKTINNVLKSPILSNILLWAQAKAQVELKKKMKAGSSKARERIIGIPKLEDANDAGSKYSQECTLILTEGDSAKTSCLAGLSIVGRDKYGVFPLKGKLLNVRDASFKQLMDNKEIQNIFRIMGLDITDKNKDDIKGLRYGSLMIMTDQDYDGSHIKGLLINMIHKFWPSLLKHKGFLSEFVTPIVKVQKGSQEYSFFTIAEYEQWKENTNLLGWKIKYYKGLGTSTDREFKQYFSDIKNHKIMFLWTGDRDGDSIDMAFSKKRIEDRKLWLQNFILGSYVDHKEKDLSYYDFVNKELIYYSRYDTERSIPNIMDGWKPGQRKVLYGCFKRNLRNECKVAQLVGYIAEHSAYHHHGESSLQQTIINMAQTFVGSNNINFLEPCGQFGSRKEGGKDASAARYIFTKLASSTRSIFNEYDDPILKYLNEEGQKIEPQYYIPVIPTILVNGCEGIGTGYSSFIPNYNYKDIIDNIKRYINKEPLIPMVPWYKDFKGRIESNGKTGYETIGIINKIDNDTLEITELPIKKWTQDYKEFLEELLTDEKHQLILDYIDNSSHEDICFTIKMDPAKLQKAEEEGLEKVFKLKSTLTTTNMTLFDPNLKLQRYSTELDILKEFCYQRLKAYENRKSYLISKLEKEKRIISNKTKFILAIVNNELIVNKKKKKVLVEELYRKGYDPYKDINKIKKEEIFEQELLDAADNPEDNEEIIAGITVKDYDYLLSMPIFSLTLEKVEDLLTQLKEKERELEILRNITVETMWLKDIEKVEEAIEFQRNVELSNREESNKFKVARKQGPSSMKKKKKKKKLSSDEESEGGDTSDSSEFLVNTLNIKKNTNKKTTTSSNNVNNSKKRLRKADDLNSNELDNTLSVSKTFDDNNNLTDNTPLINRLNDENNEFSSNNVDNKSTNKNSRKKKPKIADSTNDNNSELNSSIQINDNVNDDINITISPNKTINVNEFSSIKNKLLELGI
Assay: Minimum inhibitory concentration required to completely inhibit topoisomerase II activity from Plasmodium falciparum was determined using P4 DNA […] assay
Details: not given

SMILES	MIC [µM]
COc1ccc(Nc2c3ccc(N)cc3nc3cc(N)ccc23)cc1	6 (≈ 1.98 µg/mL)
NC(=O)c1ccc(Nc2c3ccc(N)cc3nc3cc(N)ccc23)cc1	6 (≈ 2.06 µg/mL)
CN(C)c1ccc(Nc2c3ccc(N)cc3nc3cc(N)ccc23)cc1	12.5 (≈ 4.29 µg/mL)
CNS(=O)(=O)c1ccc(Nc2c3ccc(N)cc3nc3cc(N)ccc23)cc1	25 (≈ 9.84 µg/mL)
Nc1ccc(Nc2c3ccc(N)cc3nc3cc(N)ccc23)cc1	10 (≈ 3.15 µg/mL)

System: Plasmodium falciparum
Assay: Inhibitory concentration against Plasmodium falciparum D6 infected erythrocytes
Assay type: functional, organism-based
Details: not given

SMILES	IC50 [nM]
CN(C)c1ccc(Nc2c3ccc(N)cc3nc3cc(N)ccc23)cc1	63
Nc1ccc(Nc2c3ccc(N)cc3nc3cc(N)ccc23)cc1	33

Biological target: DNA topoisomerase II (Homo sapiens) (UniProt P11388+Q02880)
Assay: Minimum inhibitory concentration required to completely inhibit topoisomerase II activity from jurkat human leukemia cells was determined using P4 DNA unknotting assay
Details: not given
Procedure, shortened: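 Enzyme is a partially purified topoisomerase II extract from midlog Jurkat cells, made by sonication in Tris pH 8/KCl/MgCl2/EGTA buffer with protease inhibitors, then PEG/KCl precipitation. Extract is diluted to a set P4 DNA unknotting activity. Proteinase K method scores unknotting and linearization of phage P4 DNA on 0.7% agarose gels stained with ethidium bromide. MIC is the concentration giving complete inhibition.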

SMILES	MIC [µM]
COc1ccc(Nc2c3ccc(N)cc3nc3cc(N)ccc23)cc1	20 (≈ 6.61 µg/mL)
NC(=O)c1ccc(Nc2c3ccc(N)cc3nc3cc(N)ccc23)cc1	20 (≈ 6.87 µg/mL)
CN(C)c1ccc(Nc2c3ccc(N)cc3nc3cc(N)ccc23)cc1	20 (≈ 6.87 µg/mL)
CNS(=O)(=O)c1ccc(Nc2c3ccc(N)cc3nc3cc(N)ccc23)cc1	20 (≈ 7.87 µg/mL)
Nc1ccc(Nc2c3ccc(N)cc3nc3cc(N)ccc23)cc1	20 (≈ 6.31 µg/mL)

System: Plasmodium falciparum
Assay: Inhibitory concentration against Plasmodium falciparum W2 infected erythrocytes
Assay type: functional, organism-based
Details: not given

SMILES	IC50 [nM]
CN(C)c1ccc(Nc2c3ccc(N)cc3nc3cc(N)ccc23)cc1	118
Nc1ccc(Nc2c3ccc(N)cc3nc3cc(N)ccc23)cc1	37

System: Plasmodium falciparum
Assay: Inhibitory concentration against Plasmodium falciparum K1 infected erythrocytes
Assay type: functional, organism-based
Details: not given
Procedure, shortened: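 Chloroquine- and pyrimethamine-resistant K1 strain in infected erythrocyte suspensions (0.5% initial parasitemia), exposed to drug for 24 h at 37 °C. Read-out: [3H]hypoxanthine incorporation into parasites. IC50 in μM is the concentration that reduces incorporation to 50% of untreated controls.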

SMILES	IC50 [nM]
CN(C)c1ccc(Nc2c3ccc(N)cc3nc3cc(N)ccc23)cc1	34
Nc1ccc(Nc2c3ccc(N)cc3nc3cc(N)ccc23)cc1	25

System: Jurkat
Assay: Concentration required to reduce growth of human jurkat leukemia cells to 50% of control cultures, determined using a 72 hr continuous exposure
Assay type: functional, cell-based
Details: not given
Procedure, shortened: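 Human Jurkat leukemia cells given continuous drug exposure for 72 h, then counted on a hemocytometer. IC50 is the concentration that cuts cell growth to 50% of untreated controls. Values are means of at least two independent determinations, with variation typically ±15%.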

SMILES	IC50 [nM]
Nc1ccc(Nc2c3ccccc3nc3ccccc23)cc1	750
[N-]=[N+]=Nc1ccc2c(Nc3ccc(S(N)(=O)=O)cc3)c3ccc(N=[N+]=[N-])cc3nc2c1	2500
COc1ccc(Nc2c3ccc(N)cc3nc3cc(N)ccc23)cc1	4000
NC(=O)c1ccc(Nc2c3ccc(N)cc3nc3cc(N)ccc23)cc1	> 20000
CN(C)c1ccc2c(Nc3ccccc3)c3ccc(N(C)C)cc3nc2c1	1400
CN(C)c1ccc(Nc2c3ccc(N)cc3nc3cc(N)ccc23)cc1	6000
Nc1ccc(Nc2c3ccccc3nc3cc(N)ccc23)cc1	750
COc1cc(NS(C)(=O)=O)ccc1Nc1c2ccccc2nc2ccccc12 [AMSACRINE]	< 1000
CN(C)C(=O)c1ccc(Nc2c3ccc(N)cc3nc3cc(N)ccc23)cc1	> 20000
COc1cc(NS(C)(=O)=O)ccc1Nc1c2ccc(N)cc2nc2cc(N)ccc12	800
CN(C)Cc1ccc(Nc2c3ccccc3nc3cc(N)ccc23)cc1	2500
CN(C)c1ccc(Nc2c3ccccc3nc3ccccc23)cc1	< 1000
CNc1ccc(Nc2c3ccccc3nc3cc(N)ccc23)cc1	500
Nc1ccc2c(Nc3ccc(CN4CCCCC4)cc3)c3ccc(N)cc3nc2c1	> 20000
CS(=O)(=O)Nc1ccc(Nc2c3ccccc3nc3ccccc23)cc1	< 1000
CNS(=O)(=O)c1ccc(Nc2c3ccc(N)cc3nc3cc(N)ccc23)cc1	2000
Nc1ccc(Nc2c3ccc(N)cc3nc3cc(N)ccc23)cc1	15000
Nc1ccc2c(Nc3ccc(S(=O)(=O)N4CCCCC4)cc3)c3ccc(N)cc3nc2c1	14000
CN(C)Cc1ccc(Nc2c3ccccc3nc3ccccc23)cc1	7500
COc1cc(NS(C)(=O)=O)ccc1Nc1c2ccc(N(C)C)cc2nc2cc(N(C)C)ccc12	< 1000
